Measurements reported in ChEMBL document CHEMBL3616402, “A novel series of indazole-/indole-based glucagon receptor antagonists” (Bioorg Med Chem Lett, 2015).

How the values were obtained:
Glucagon receptor [1] = molecular target: T1, Glucagon receptor (Homo sapiens, UniProt P47871); assay: Antagonist activity against human glucagon receptor expressed in CHO cells assessed as reduction in glucagon-induced cAMP production; assay type: functional, cell-based
Glucagon receptor [2] = molecular target: T1, Glucagon receptor; assay: Displacement of [125I]glucagon from human glucagon receptor expressed in CHO cell membranes
Outline: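 Binding: displacement of [125I]glucagon from human GCGR in membranes prepared from a CHO cell line stably expressing hGCGR; IC50 reported in nM.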

[3] = Half life in Wistar rat at 0.5 mg/kg, iv or 2 mg/kg, po; assay type: ADME, organism-based; conditions: in vivo
Outline: (§1)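 Wistar rats given 0.5 mg/kg iv and 2 mg/kg po; plasma concentration–time profiles used to derive plasma clearance, steady-state volume of distribution, half-life and dose-normalized AUC (µM·h·kg/mg).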

[4] = Plasma clearance in Wistar rat at 0.5 mg/kg, iv or 2 mg/kg, po; assay type: ADME, organism-based; outline: as §1
Rattus norvegicus = assay: Dose normalized AUC in Wistar rat at 0.5 mg/kg, iv or 2 mg/kg, po; assay type: ADME, organism-based; conditions: in vivo; outline: as §1
[5] = Volume of distribution at steady state in Wistar rat at 0.5 mg/kg, iv or 2 mg/kg, po; assay type: ADME, organism-based; conditions: in vivo, read-out: Vdss; outline: as §1
Homo sapiens = species on record: Homo sapiens; assay: Selectivity index, ratio of IC50 for human glucose dependent insulinotropic peptide receptor to IC50 for human glucagon receptor
[6] = Oral bio availability in Wistar rat 2 mg/kg; assay type: ADME, organism-based; conditions: in vivo
Outline: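 Oral bioavailability from Wistar rats dosed 2 mg/kg po with 0.5 mg/kg iv reference dose; F (%) from plasma exposure.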

[7] = molecular target: T2, Gastric inhibitory polypeptide receptor (Homo sapiens, UniProt P48546); assay: Antagonist activity against human glucose dependent insulinotropic peptide receptor by cAMP accumulation assay; assay type: functional
T2 sequence (P48546 whole entry): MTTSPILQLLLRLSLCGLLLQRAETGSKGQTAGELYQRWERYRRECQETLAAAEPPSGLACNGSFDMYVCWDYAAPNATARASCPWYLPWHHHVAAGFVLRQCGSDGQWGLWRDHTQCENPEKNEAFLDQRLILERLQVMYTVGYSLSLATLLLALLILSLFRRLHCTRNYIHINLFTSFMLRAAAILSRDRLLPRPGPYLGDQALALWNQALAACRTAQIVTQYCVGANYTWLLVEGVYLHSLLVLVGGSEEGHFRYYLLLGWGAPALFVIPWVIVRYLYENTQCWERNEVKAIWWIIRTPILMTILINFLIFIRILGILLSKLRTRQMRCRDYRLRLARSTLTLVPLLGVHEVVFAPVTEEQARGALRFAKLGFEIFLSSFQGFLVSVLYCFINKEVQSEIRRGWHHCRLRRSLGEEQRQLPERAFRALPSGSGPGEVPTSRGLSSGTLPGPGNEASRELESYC
Outline: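 Selectivity counter-screen: cAMP production measured in CHO cells expressing human GIPR; IC50 (potency) determined.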

T1 sequence (P47871 whole entry): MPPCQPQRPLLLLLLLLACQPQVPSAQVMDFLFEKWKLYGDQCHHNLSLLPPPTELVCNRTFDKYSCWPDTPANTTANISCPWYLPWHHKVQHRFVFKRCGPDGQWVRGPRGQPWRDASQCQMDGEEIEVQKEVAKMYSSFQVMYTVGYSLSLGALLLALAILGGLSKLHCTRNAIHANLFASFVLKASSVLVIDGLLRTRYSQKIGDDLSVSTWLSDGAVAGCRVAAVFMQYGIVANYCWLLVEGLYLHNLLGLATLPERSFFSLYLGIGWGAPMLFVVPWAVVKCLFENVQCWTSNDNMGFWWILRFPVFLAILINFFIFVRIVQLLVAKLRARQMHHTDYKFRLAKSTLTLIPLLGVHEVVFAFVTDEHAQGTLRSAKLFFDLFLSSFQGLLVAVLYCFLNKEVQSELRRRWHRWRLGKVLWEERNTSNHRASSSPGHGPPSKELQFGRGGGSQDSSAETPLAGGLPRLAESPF

IC50 (Glucagon receptor [1]) | IC50 (Glucagon receptor [2]) | Compound | also measured
9 nM | 1.5 nM | CCCCC(c1ccc(C(=O)NCCC(=O)O)cc1)n1nc(-c2cc(C(F)(F)F)ccc2OC)c2ccc(-c3ccc(SC)cc3)cc21 (centres undefined) | 
69 nM | 4 nM | COc1ccc(C(F)(F)F)cc1-c1nn(C(c2ccc(C(=O)NCCC(=O)O)cc2)C(C)C)c2cc(-c3ccc(C)cc3)ccc12 (centres undefined) | 
77 nM | 72 nM | COc1ncccc1-c1nn(C(C)c2ccc(C(=O)NCCC(=O)O)cc2)c2cc(-c3ccc(OC(F)(F)F)cc3)ccc12 (centres undefined) | 
18 nM | 4 nM | CCCCC(c1ccc(C(=O)NCCC(=O)O)cc1)n1nc(-c2cc(C(F)(F)F)ccc2OC)c2ccc(-c3ccc(OC)cc3Cl)cc21 (centres undefined) | 
46 nM | 7 nM | CCCCC(c1ccc(C(=O)NCCC(=O)O)cc1)n1nc(-c2cc(C(F)(F)F)ccc2OC)c2ccc(-c3cc(F)cc(Cl)c3)cc21 (centres undefined) | 
2700 nM | 1700 nM | CCCC(c1ccc(C(=O)NCCC(=O)O)cc1)n1nc(-c2cc(C(F)(F)F)ccc2OC)c2cccc(-c3ccc(OC)cc3)c21 (centres undefined) | 
120 nM | 5 nM | CC(c1ccc(C(=O)NCCC(=O)O)cc1)n1nc(-c2cc(C(F)(F)F)ccc2F)c2ccc(-c3ccc(OC(F)(F)F)cc3)cc21 (centres undefined) | 
760 nM | 110 nM | COc1ccncc1-c1nn(C(C)c2ccc(C(=O)NCCC(=O)O)cc2)c2cc(-c3ccc(OC(F)(F)F)cc3)ccc12 (centres undefined) | 
84 nM | 35 nM | COc1nccc(-c2nn(C(C)c3ccc(C(=O)NCCC(=O)O)cc3)c3cc(-c4ccc(OC(F)(F)F)cc4)ccc23)n1 (centres undefined) | 
18 nM | 3 nM | CCCCC(c1ccc(C(=O)NCCC(=O)O)cc1)n1nc(-c2cc(C(F)(F)F)ccc2OC)c2ccc(-c3ccccc3)cc21 (centres undefined) | 
130 nM | 8 nM | CCCC(c1ccc(C(=O)NCCC(=O)O)cc1)n1cc(-c2cc(C(F)(F)F)ccc2OC)c2ccc(-c3ccc(OC)cc3)cc21 (racemic) | 
210 nM | 40 nM | CC(c1ccc(C(=O)NCCC(=O)O)cc1)n1nc(-c2ccc(C(=O)N(C)C)cc2)c2ccc(-c3ccc(OC(F)(F)F)cc3)cc21 (centres undefined) | 
14 nM | 1.6 nM | CCCCC(c1ccc(C(=O)NCCC(=O)O)cc1)n1nc(-c2cc(C(F)(F)F)ccc2OC)c2ccc(-c3ccc(C(F)(F)F)cc3)cc21 (centres undefined) | 
52 nM | 7 nM | CC(c1ccc(C(=O)NCCC(=O)O)cc1)n1nc(-c2cc(F)cc(F)c2F)c2ccc(-c3ccc(OC(F)(F)F)cc3)cc21 (centres undefined) | 
56 nM | 3 nM | CC(c1ccc(C(=O)NCCC(=O)O)cc1)n1nc(-c2cc(Cl)cc(C(F)(F)F)c2)c2ccc(-c3ccc(OC(F)(F)F)cc3)cc21 (centres undefined) | 
11 nM | 7 nM | COc1ccc(OC(F)(F)F)cc1-c1nn(C(C)c2ccc(C(=O)NCCC(=O)O)cc2)c2cc(-c3ccc(OC(F)(F)F)cc3)ccc12 (centres undefined) | 
17 nM | 7 nM | CCCC(c1ccc(C(=O)NCCC(=O)O)cc1)n1nc(-c2cc(C(F)(F)F)ccc2OC)c2cc(-c3ccc(C)cc3)ccc21 (centres undefined) | 
140 nM | 10 nM | CC(c1ccc(C(=O)NCCC(=O)O)cc1)n1nc(-c2cc(F)ccc2Cl)c2ccc(-c3ccc(OC(F)(F)F)cc3)cc21 (centres undefined) | 
3800 nM | 780 nM | CCCC(c1ccc(C(=O)NCCC(=O)O)cc1)n1nc(-c2cc(C(F)(F)F)ccc2OC)c2cccc(-c3ccc(C)cc3)c21 (centres undefined) | 
11 nM | 4 nM | CCCC(c1ccc(C(=O)NCCC(=O)O)cc1)n1nc(-c2cc(C(F)(F)F)ccc2OC)c2ccc(-c3ccc(OC)cc3)cc21 (centres undefined) | 
37 nM | 4 nM | COc1cc(F)c(F)cc1-c1nn(C(C)c2ccc(C(=O)NCCC(=O)O)cc2)c2cc(-c3ccc(OC(F)(F)F)cc3)ccc12 (centres undefined) | 
220 nM | 2 nM | CC(c1ccc(C(=O)NCCC(=O)O)cc1)n1nc(-c2cc(Cl)ccc2C(N)=O)c2ccc(-c3ccc(OC(F)(F)F)cc3)cc21 (centres undefined) | 

IC50 (Glucagon receptor [1]) | IC50 (Glucagon receptor [2]) | Compound | also measured
6.6 nM | 2.6 nM | CCCCC(c1ccc(C(=O)NCCC(=O)O)cc1)n1nc(-c2cc(C(F)(F)F)ccc2OC)c2ccc(-c3ccc(C)cc3)cc21 (centres undefined) | half-life [3]: 240 min; clearance [4]: 3.9 mL/min/kg; AUC/dose (Rattus norvegicus): 1.2 µM·kg·h/mg; Vd [5]: 1 L/kg; Ratio IC50 (Homo sapiens): 150; bioavailability [6]: 17%; IC50 [7]: 1000 nM
18 nM | 4 nM | CCCCC(c1ccc(C(=O)NCCC(=O)O)cc1)n1nc(-c2cc(C(F)(F)F)ccc2OC)c2ccc(-c3ccc(C)s3)cc21 (centres undefined) | 
100 nM | 50 nM | COc1cncc(-c2nn(C(C)c3ccc(C(=O)NCCC(=O)O)cc3)c3cc(-c4ccc(OC(F)(F)F)cc4)ccc23)c1 (centres undefined) | 
21 nM | 4 nM | CCC(c1ccc(C(=O)NCCC(=O)O)cc1)n1nc(-c2cc(C(F)(F)F)ccc2OC)c2ccc(-c3ccc(C)cc3)cc21 (centres undefined) | 
24 nM | 3.4 nM | CCCCC(c1ccc(C(=O)NCCC(=O)O)cc1)n1nc(-c2cc(C(F)(F)F)ccc2OC)c2ccc(-c3ccc(OC)nc3)cc21 (centres undefined) | 
20 nM | 6 nM | CC(c1ccc(C(=O)NCCC(=O)O)cc1)n1nc(-c2cc(F)c(F)c(F)c2)c2ccc(-c3ccc(OC(F)(F)F)cc3)cc21 (centres undefined) | 
43 nM | 15 nM | CC(c1ccc(C(=O)NCCC(=O)O)cc1)n1nc(-c2ccc(C#N)cc2)c2ccc(-c3ccc(OC(F)(F)F)cc3)cc21 (centres undefined) | 
26 nM | 3.5 nM | CCCCC(c1ccc(C(=O)NCCC(=O)O)cc1)n1nc(-c2cc(C(F)(F)F)ccc2OC)c2ccc(-c3cc(F)c(F)c(F)c3)cc21 (centres undefined) | 
44 nM | 4 nM | CC(c1ccc(C(=O)NCCC(=O)O)cc1)n1nc(-c2ccc(Cl)c(F)c2)c2ccc(-c3ccc(OC(F)(F)F)cc3)cc21 (centres undefined) | 
65 nM | 26 nM | COc1ccc(-c2nn(C(C)c3ccc(C(=O)NCCC(=O)O)cc3)c3cc(-c4ccc(OC(F)(F)F)cc4)ccc23)cn1 (centres undefined) | 
48 nM | 4 nM | CCCC(c1ccc(C(=O)NCCC(=O)O)cc1)n1cc(-c2cc(C(F)(F)F)ccc2OC)c2ccc(-c3ccc(C)cc3)cc21 (racemic) | 
36 nM | 3 nM | COc1ccc(Cl)cc1-c1nn(C(C)c2ccc(C(=O)NCCC(=O)O)cc2)c2cc(-c3ccc(OC(F)(F)F)cc3)ccc12 (centres undefined) | 
5.6 nM | 1 nM | CCCC(c1ccc(C(=O)NCCC(=O)O)cc1)n1nc(-c2cc(C(F)(F)F)ccc2OC)c2ccc(-c3ccc(OC(F)(F)F)cc3)cc21 (centres undefined) | half-life [3]: 582 min; clearance [4]: 2.2 mL/min/kg; AUC/dose (Rattus norvegicus): 2 µM·kg·h/mg; Vd [5]: 1.3 L/kg; Ratio IC50 (Homo sapiens): 250; bioavailability [6]: 19%; IC50 [7]: 1400 nM
41 nM | 8 nM | CC(c1ccc(C(=O)NCCC(=O)O)cc1)n1nc(-c2ccc(Cl)cc2Cl)c2ccc(-c3ccc(OC(F)(F)F)cc3)cc21 (centres undefined) | 
140 nM | 39 nM | COc1ccc(C(F)(F)F)cc1-c1nn(Cc2ccc(C(=O)NCCC(=O)O)cc2)c2cc(-c3ccc(C)cc3)ccc12 | 
8 nM | 0.8 nM | CCCCC(c1ccc(C(=O)NCCC(=O)O)cc1)n1nc(-c2cc(C(F)(F)F)ccc2OC)c2ccc(-c3ccc(OC(F)(F)F)cc3)cc21 (centres undefined) | half-life [3]: 282 min; clearance [4]: 7.5 mL/min/kg; AUC/dose (Rattus norvegicus): 0.3 µM·kg·h/mg; Vd [5]: 0.72 L/kg; Ratio IC50 (Homo sapiens): 94; bioavailability [6]: 9%; IC50 [7]: 750 nM
360 nM | 12 nM | CCCC(c1ccc(C(=O)NCCC(=O)O)cc1)n1cc(-c2cc(C(F)(F)F)ccc2OC)c2ccc(-c3ccc(OC(F)(F)F)cc3)nc21 (centres undefined) | 
14 nM | 1.9 nM | CCCCC(c1ccc(C(=O)NCCC(=O)O)cc1)n1nc(-c2cc(C(F)(F)F)ccc2OC)c2ccc(-c3ccc(OC)cc3)cc21 (centres undefined) | half-life [3]: 384 min; clearance [4]: 1.7 mL/min/kg; AUC/dose (Rattus norvegicus): 4 µM·kg·h/mg; Vd [5]: 0.67 L/kg; Ratio IC50 (Homo sapiens): 79; bioavailability [6]: 27%; IC50 [7]: 1100 nM
18 nM | 1.5 nM | CCCCC(c1ccc(C(=O)NCCC(=O)O)cc1)n1nc(-c2cc(C(F)(F)F)ccc2OC)c2ccc(-c3ccc(OC)c(F)c3)cc21 (centres undefined) | 
26 nM | 10 nM | CCCC(c1ccc(C(=O)NCCC(=O)O)cc1)n1nc(-c2cc(C(F)(F)F)ccc2OC)c2cc(-c3ccc(OC)cc3)ccc21 (centres undefined) | 
5 nM | 2 nM | CCCC(c1ccc(C(=O)NCCC(=O)O)cc1)n1nc(-c2cc(C(F)(F)F)ccc2OC)c2ccc(-c3ccc(C)cc3)cc21 (centres undefined) | 
